Bioassay records (PubChem)
HTR2A ag: mouse Htr2a agonists via beta-arrestin recruitment, primary screen, cell-based, luminescence; 5-hydroxytryptamine receptor 2A (Mus musculus), P35363; CHO-K1 mHTR2A beta-arrestin complementation; percent of 30 µM serotonin response; activation, % at 7.6 µM; 0.66% of 360,000 active; AID 624169, 2012;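 active means activation above a run cutoff, the mean activation of all tested compounds plus 3 SD, cut at about 14% in these data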;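 further: 0% = plate median of compound wells and 100% = 30 µM serotonin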
Target sequence (P35363 whole entry, looked up): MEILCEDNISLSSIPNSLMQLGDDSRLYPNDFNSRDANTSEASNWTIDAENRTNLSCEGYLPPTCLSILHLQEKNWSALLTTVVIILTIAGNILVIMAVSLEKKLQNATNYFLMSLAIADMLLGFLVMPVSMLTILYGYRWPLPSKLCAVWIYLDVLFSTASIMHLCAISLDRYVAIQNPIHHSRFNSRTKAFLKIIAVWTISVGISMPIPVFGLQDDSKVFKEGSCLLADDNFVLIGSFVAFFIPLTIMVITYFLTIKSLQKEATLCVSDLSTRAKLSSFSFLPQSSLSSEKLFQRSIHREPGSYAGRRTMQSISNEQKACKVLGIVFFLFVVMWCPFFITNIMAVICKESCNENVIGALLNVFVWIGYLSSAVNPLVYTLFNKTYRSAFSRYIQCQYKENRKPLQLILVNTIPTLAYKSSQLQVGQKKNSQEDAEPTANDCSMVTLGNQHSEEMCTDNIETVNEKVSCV
MC4R antagonist: MC4R antagonists of cAMP signaling, primary screen, cell-based, TR-FRET, antagonist arm of biased-ligand search; Melanocortin receptor 4 (Homo sapiens), P32245; MC4R-expressing cells, MTII-stimulated cAMP, LANCE TR-FRET; inhibition, % at 6.5 µM; 0.48% of 360,000 active; AID 540295, 2011;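 active means inhibition above its plate's cutoff, the mean of tested wells on that plate plus 3 SD, cut at about 29% in these data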;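 further: 0% = Melanotan II alone and 100% = Melanotan II plus saturating MCL0020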
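Material: U2OS-MC4R stable cell line | Reagent: Melanotan II challenge after compound preincubation | Doses: One concentration, 6.5 µM nominal | Incubation: 30-min compound preincubation, 1-h Melanotan II challenge, 1-h detection, room temperature | Signal: TR-FRET cAMP assay | Replicates: One well per compound, no replicates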
TAAR1 agonist: human TAAR1 agonists, primary screen, Fluo-8 calcium fluorescence, CHO RD-HGA16 cells | Trace amine-associated receptor 1 (Homo sapiens), Q96RJ0 | 0.99% of 360,000 active | AID 624467, 2012 | activation, % at 3 µM | vehicle wells 0%, saturating PEA agonist 100%;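 active means activation above the mean activation of all test compounds in the run plus 3 SD, cut at about 38% in these data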
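System: CHO RD-HGA16 cells carrying human TAAR1 plus Gα16; Incubation: 17-24 h seeding, 75 min 37 °C dye, 30 min RT; Measured by: Fluo-8 fluorescence, 5 s baseline then 140 s kinetic read; Control set: DMSO and PEA EC100; Replication: single well for each compound.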
B2AR ag: beta2AR agonists driving receptor internalization, primary screen, cell-based, FAP fluorogen, flow cytometry; 0.43% of 340,000 active; response, % (no concentration beside the values); Am2.2-beta2AR cells; AID 504454, 2011; Beta-2 adrenergic receptor (Homo sapiens), P07550;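 active means response above a set limit, near 3 SD of response in nonfluorescent compounds, cut at about 42% in these data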
TAAR1 antagonist: human TAAR1 antagonists, primary screen, Fluo-8 calcium fluorescence, CHO RD-HGA16 cells | antagonist | inhibition, % at 3 µM | 1.5% of 360,000 active;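 active means inhibition above a per-plate cutoff, the mean inhibition of test compounds on that plate plus 3 SD, cut at about 49% in these data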;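 further: 0% = DMSO plus EC80 beta-PEA response and 100% = DMSO alone without agonist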
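Assay system: CHO-derived RD-HGA16 cells stably expressing human TAAR1 plus Gα16. Timing: 140 s kinetic read after compound, 140 s after agonist. Technique: kinetic Fluo-8 calcium fluorescence measurement. Measure: % inhibition of agonist calcium response.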
MC4R ag barr: MC4R agonists recruiting beta-arrestin, primary screen, cell-based, luminescence, agonist arm of biased-ligand search; Melanocortin receptor 4 (Homo sapiens), P32245; U2OS MC4R beta-arrestin complementation; percent of melanotan II response, DMSO zero; activation, % at 8.9 µM; 0.98% of 360,000 active; AID 540308, 2011;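 active means activation above a per-plate cutoff, the mean activation of sample wells on that plate plus 3 SD, cut at about 8% in these data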
U2OS cAMP counter: nonselective cAMP signaling inhibitors, parental cells, counter-screen for MC4R biased antagonist project, cell-based, TR-FRET, U2OS, forskolin, triplicate; shares compounds with MC4R antagonist; LANCE TR-FRET; inhibition, % at 6.5 µM; 26% of 1,600 active; AID 602193, 2012;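 active means mean inhibition over triplicates above the low-control well mean plus 3 SD, set per campaign, cut at about 13% in these data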;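 further: signal is single emission at 671 nm which falls as cellular cAMP rises; 0% = forskolin-stimulated wells and 100% = buffer without forskolin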
MC4R cAMP antag: MC4R cAMP antagonists, retest, confirmation, cell-based, TR-FRET. shares compounds with MC4R antagonist. MC4R-expressing cells, MTII-stimulated cAMP. AID 602195, 2012. 27% of 1,600 active. inhibition, % at 6.5 µM; in the data active means inhibition above about 29%;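 further: 0% = agonist stimulated wells alone and 100% = agonist stimulated wells plus saturating reference antagonist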
Active calls of the source: *; · = not tested or not shown; + = active, no number. Hits are enriched below; roughly 4.3% of the tested compounds scored in any of these assays.

SMILES	HTR2A ag	MC4R antagonist	TAAR1 agonist	B2AR ag	TAAR1 antagonist	MC4R ag barr	U2OS cAMP counter	MC4R cAMP antag
O=C(c1ccc(S(=O)(=O)N2CCCCC2)cc1)N(c1ccccn1)C1CCCCC1	-0.8	31.9*	-1.2	-9.0	-35.4	-0.4	-6.4	-1.9
O=C(C(=O)N1CCN(S(=O)(=O)c2ccc(Cl)cc2)CC1)c1cccc(C(F)(F)F)c1	·	·	-0.1	·	-12.3	·	·	·
CCc1ccccc1NC(=O)C1=CC(c2ccc(OC)c(OC)c2)=NS(=O)(=O)N1C	5.8	8.0	0.8	1.5	-11.6	0.0	·	·
Cc1ccc(N2CCN(C(=O)c3cccc([N+](=O)[O-])c3)CC2)cc1Cl	-3.6	33.4*	1.0	6.9	-8.7	0.5	-0.4	-10.4
CCOC(=O)C1=C(COC(=O)/C=C/c2cccc(Cl)c2)NC(=O)NC1C (centres undefined)	-8.3	3.2	12.5	1.8	27.9	4.2	·	·
CC(C)C[C@H]1CN(CCCC[C@@H]2CNC(=O)C(=O)N2Cc2ccccc2)C(=O)C(=O)N1CCc1ccc(O)cc1	2.4	·	0.5	·	0.2	·	·	·
O=S1(=O)NC(CC2=CCCCC2)C2CCCCC2O1 (centres undefined)	-4.0	7.2	3.7	10.4	6.5	7.0	·	·
CCN(c1ccccc1)S(=O)(=O)c1ccc(NC(=O)c2nc(S(C)(=O)=O)ncc2Cl)cc1	-8.8	60.0*	·	104.0*	·	-2.5	23.6*	46.1*
Cc1nc(NC(=O)COC(=O)/C=C/c2ccco2)c(Cl)cc1Cl	1.0	0.6	1.4	2.4	-14.2	-1.0	·	·
CC(C)CC(=O)NC(c1cccs1)c1ccc2cccnc2c1O (centres undefined)	-5.4	1.0	·	6.8	·	-3.8	·	·
CNc1ccc2ncc(-c3cccc(C(=O)N(C)C)c3)n2n1	-0.7	17.2	1.3	·	-16.1	-0.7	·	·
CCn1c(-c2cccs2)nc2ccccc21	-5.2	-0.5	3.1	-0.3	-4.5	-2.4	·	·
CCOC(=O)N[C@H](C(=O)N1CCC[C@H]1C(=O)NC1CCCC1)C1CCCCC1	·	·	1.8	·	-4.7	·	·	·
COc1ccc(C(=O)/C(=C\c2ccco2)N2C=CC=CC2=C(C#N)C#N)cc1	-5.2	32.8*	·	60.3*	·	-2.4	12.2	35.5*
CCN(CC)c1ccc(C2Nc3cccc4cccc(c34)N2)c(O)c1	4.3	32.6*	-0.1	21.3	15.5	0.5	3.2	29.1*
Cc1cccc(NC(=O)c2cccc(S(=O)(=O)N(C)C3CCCCC3)c2)n1	4.8	-2.6	1.2	·	4.6	-0.5	·	·
C[C@@H]1CN([C@@H](C)CO)C(=O)CCCn2cc(nn2)CO[C@H]1CN(C)C(=O)Nc1ccc(C(F)(F)F)cc1	·	·	3.7	·	5.9	·	·	·
COC(CNC(=O)C(=O)NCC1CCCN1S(=O)(=O)c1cccs1)OC (centres undefined)	1.0	9.6	-0.2	-2.3	-12.2	0.4	·	·
COc1ccccc1C(=O)NC(=S)N1CCc2ccccc21	-3.7	29.9*	8.8	-14.5	11.4	0.3	-6.0	-3.5
COC(=O)c1cc2c(c3c4ccccc4n(S(=O)(=O)c4ccc(C)cc4)c13)C(=O)N(CC(C)C)C2	·	·	-2.2	·	-44.6	·	·	·
O=C(NC(Nc1nc2ccc([N+](=O)[O-])cc2s1)(C(F)(F)F)C(F)(F)F)c1ccccc1Cl	1.5	33.1*	6.9	13.0	54.8*	1.1	5.7	18.4
Cc1cc2nnc(SCC(=O)N3CCCCCC3)n2c(N)n1	-0.9	29.3*	3.5	-20.9	4.7	-1.5	0.1	-11.7
O=C(Nc1cccc(NC(=O)c2ccc(Br)o2)c1)c1ccccc1	-3.6	34.4*	7.0	11.8	6.7	-0.8	1.4	5.0
Nc1nnc(-c2ccc(Cl)cc2Cl)s1	-2.5	30.1*	3.9	-8.6	-12.6	-1.8	2.3	1.7
O=C(Nc1nc2cc(Cl)ccc2s1)C1CCCN(S(=O)(=O)c2cccc3cccnc23)C1 (centres undefined)	0.2	28.9*	·	-7.9	·	2.9	2.5	18.9
SMILES	HTR2A ag	MC4R antagonist	TAAR1 agonist	B2AR ag	TAAR1 antagonist	MC4R ag barr	U2OS cAMP counter	MC4R cAMP antag
COC(=O)Cc1nnn2c1[C@@H](C)[C@@H](c1ccccc1Br)OC[C@H](C)C2	·	·	0.0	·	-16.6	·	·	·
CCS(=O)(=O)c1ncc(Cl)c(C(=O)Nc2ccc(S(=O)(=O)N(C)c3ccccc3)cc2)n1	-11.2	51.9*	5.5	-293.7	56.2*	-4.9	3.7	35.7*
O=C(NC(c1ccccc1)c1ccsc1)C1CCN(Cc2ccccc2)CC1 (centres undefined)	7.6	0.4	9.6	·	13.4	1.3	·	·
CCN(CC(=O)Nc1c(F)cccc1F)C(=O)c1ccc(OCc2c(C)noc2C)cc1	1.6	4.7	-1.8	-2.2	9.1	-2.0	·	·
CCC(CC)C(=O)N(C)c1c(C)nc2c(OCCOc3ccc(F)cc3)cccn12	0.1	30.5*	1.5	·	-30.7	1.9	-0.8	1.8
O=C(COC(=O)CNC(=O)c1cccc(F)c1)NCCC1=CCCCC1	4.7	28.5*	3.0	-1.7	-14.1	-0.6	18.3*	40.4*
CSc1sc(C)cc1C1C(C#N)=C(N)N(c2cccnc2)C2=C1C(=O)CC(C)(C)C2 (centres undefined)	4.5	29.4*	7.2	-9.1	-2.9	0.8	-4.0	-15.3
CC1=C([N+](=O)[O-])C(c2ccc(Cl)cc2)NC(=O)N1 (centres undefined)	4.4	0.3	0.4	4.3	15.1	-1.4	·	·
